Experimental data as given in ChEMBL document CHEMBL4825701, “New antiparasitic flexible triaryl diamidines, their prodrugs and aza analogues: Synthesis, in vitro and in vivo biological evaluation, and molecular modelling studies” (Eur J Med Chem, 2021).
Calls of active or inactive are those of the source. The calls are words filed in the database; no cut-off is given here.

Tests used:
L6 = assay: Cytotoxicity against rat L6 cells by Alamar blue assay; type: cell-based
Outline: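 L6 rat myoblasts were run by the same Alamar Blue protocol as the trypanosome assay. Seven 3-fold serial dilutions were incubated 72 h at 37 °C, 5% CO₂, followed by 2–4 h with dye.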

[1] = tested on: Trypanosoma brucei rhodesiense; assay: Antitrypanosomal activity against bloodstream form of Trypanosoma brucei rhodesiense STIB900 infected in mouse assessed as reduction in parasitemia by measuring time taken to cure at 5 mg/kg, ip measured up to 60 days (reference value: 11 days); type: functional; settings: time day <=60
[2] = Selectivity index, ratio of IC50 for cytotoxicity against rat L6 cells to IC50 for antitrypanosomal activity against Trypanosoma brucei rhodesiense STIB900; type: toxicity, cell-based; settings: read-out: Selectivity Index
Outline: (§1)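 SI = IC50(L6)/IC50(parasite): K1 P. falciparum for the antiplasmodial index, T. b. rhodesiense STIB900 for the antitrypanosomal index. L6 rat myoblasts were run as in the trypanosome assay: MEM with 2-mercaptoethanol and 15% heat-inactivated horse serum, seven 3-fold serial dilutions, 72 h at 37 °C in 5% CO2.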

[3] = tested on: Trypanosoma brucei rhodesiense; assay: Antitrypanosomal activity against Trypanosoma brucei rhodesiense STIB900 measured after 72 hrs by alamar blue dye based fluorimetry analysis; type: functional, organism-based; settings: STIB900, 72 h
[4] = tested on: Poly(dA-dT)oligonucleotide
[5] = tested on: Poly(dA-dT)oligonucleotide; assay: Binding affinity to poly (dA-dT) (unknown origin) by circular dichroism spectroscopy; type: nucleic-acid assay
[6] = Selectivity index, ratio of IC50 for cytotoxicity against rat L6 cells to IC50 for antiplasmodial activity against chloroquine and pyrimethamine resistant Plasmodium falciparum K1 infected in human red blood cells; type: toxicity, cell-based; settings: read-out: Selectivity Index; outline: as §1
Plasmodium falciparum = assay: Antiplasmodial activity against chloroquine and pyrimethamine resistant Plasmodium falciparum K1 infected in human erythrocytes assessed as reduction in [3H]hypoxanthine incorporation measured after 24 hrs by liquid scintillation counting method; type: functional, organism-based
[7] = tested on: Trypanosoma brucei rhodesiense; assay: Antitrypanosomal activity against Trypanosoma brucei rhodesiense STIB900 infected in mouse assessed as reduction in parasitemia by measuring time taken to cure at 25 mg/kg, po measured up to 60 days (reference value: 11 days); type: functional; settings: time day <=60

Compound	IC50 (L6) [nM]	Time [1] [days]	selectivity ratio [2]	IC50 [3] [nM]	ΔTm [4] [°C]	Activity [5]	selectivity ratio [6]	IC50 (Plasmodium falciparum) [nM]	Time [7] [days]
N=C(N)c1ccc(Oc2ccc(-c3ccc(C(=N)N)cc3)cn2)cc1	2100	>45.5	191	11	17.8	inactive	525		
N=C(N)c1ccc(-c2ccc(-c3ccc(C(=N)N)cc3)o2)cc1 [FURAMIDINE]		24							
CO/N=C(\N)c1ccc(Oc2cccc(Oc3ccc(/C(N)=N\OC)cc3)n2)cc1	117000		4.5	26100			12.3		
N=C(N)c1ccc(-c2ccc(Cc3cccc(C(=N)N)c3)cc2)cc1	2000	22.75	57.1	35	8.5		64.5	31	
CO/N=C(/N)c1ccc(Cc2ccc(Cc3ccc(/C(N)=N\OC)cc3)cc2)cc1	37300			12600			> 3.9	> 9500	
N=C(N)c1ccc(OCCCCCOc2ccc(C(=N)N)cc2)cc1 [PENTAMIDINE]		20							
N=C(N)c1ccc(Cc2ccc(Cc3cccc(C(=N)N)c3)cc2)cc1	28300	15.5	1890	15	0.5		1230		
CO/N=C(\N)c1cccc(Cc2ccc(-c3ccc(/C(N)=N\OC)cc3)cc2)c1	34800		2.1	16600			3.7	> 9500	13
N=C(N)c1ccc(Cc2ccc(Cc3ccc(C(=N)N)cc3)cc2)cc1	19400	16.25	269	72	1		970	23	
N=C(N)c1ccc(Cc2ccc(-c3ccc(C(=N)N)cc3)nc2)cc1	18100	>60	441	41	1	inactive	1620	11.2	
CN(C)CCCC(=O)O/N=C(\N)c1ccc(Cc2ccc(-c3ccc(/C(N)=N\OC(=O)CCCN(C)C)cc3)cc2)cc1	1100		10.5	105			6	183	7
N=C(N)c1ccc(Cc2ccc(-c3ccc(C(=N)N)cc3)cc2)cc1	4000	22	54.8	73	9		1330	3	
CO/N=C(\N)c1ccc(-c2ccc(Oc3ccc(/C(N)=N\OC)cc3)nc2)cc1	91000		6.3	14400			9.7		
N=C(N)c1ccc(Oc2cccc(Oc3ccc(C(=N)N)cc3)n2)cc1	99300		263	378	1.25		307	323	
N=C(N)c1ccc(Cc2ccc(Cc3ccc(C(=N)N)cc3)o2)cc1	25000	18.75	930	27	2.25		1390		
CO/N=C(\N)c1cccc(Cc2ccc(Cc3ccc(/C(N)=N\OC)cc3)cc2)c1	32300		1.7	18700			> 3.4	> 9500	9.2
